These results are taken from BindingDB's records for doi:10.1021/jm301002f (H. Lee Moffitt Cancer Center and Research Institute, 2012).

For test [1], the target named is T1, Toll-like receptor 2 (Homo sapiens, UniProt O60603). Put plainly: Agonist activity at human TLR2 expressed in HEK293 cells assessed as induction of NF-kappaB signaling after 24 hrs by luminescence based luciferase reporter gene assay.
Test [2] deals with T1, Toll-like receptor 2. The experiment in a line: Displacement of Eu-DTPA from human TLR2 expressed in SU.86.86 cells after 1 hr.
For test [3], the target named is T1, Toll-like receptor 2. Put plainly: Displacement of Eu-DTPA from human TLR2 expressed in HEK293 cells after 1 hr. An outline of the steps: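 Live-cell europium TRF competition binding in HEK-293/hTLR2 (poly-D-lysine plates) or SU.86.86 cells grown 2 days to ~80% confluence. Unlabeled ligand 1 μM to 0.01 nM plus 90 nM Eu-DTPA-labeled tracer, 1 h at 37°C; three washes, enhancement solution 30 min at 37°C, read at 340 nm excitation/615 nm emission with time delay.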

SMILES strings stand for the structures. Residues, ends and D or L forms follow the SMILES beside them. *: point of attachment. Propyl(2R-PamO,3-PamO) = CCCCCCCCCCCCCCCC(=O)OC[C@H](C*)OC(=O)CCCCCCCCCCCCCCC; X1 = CC(=O)NCCCOCCOCCOCCCNC(=O)COCC(=O)*

T1 sequence (O60603 whole entry): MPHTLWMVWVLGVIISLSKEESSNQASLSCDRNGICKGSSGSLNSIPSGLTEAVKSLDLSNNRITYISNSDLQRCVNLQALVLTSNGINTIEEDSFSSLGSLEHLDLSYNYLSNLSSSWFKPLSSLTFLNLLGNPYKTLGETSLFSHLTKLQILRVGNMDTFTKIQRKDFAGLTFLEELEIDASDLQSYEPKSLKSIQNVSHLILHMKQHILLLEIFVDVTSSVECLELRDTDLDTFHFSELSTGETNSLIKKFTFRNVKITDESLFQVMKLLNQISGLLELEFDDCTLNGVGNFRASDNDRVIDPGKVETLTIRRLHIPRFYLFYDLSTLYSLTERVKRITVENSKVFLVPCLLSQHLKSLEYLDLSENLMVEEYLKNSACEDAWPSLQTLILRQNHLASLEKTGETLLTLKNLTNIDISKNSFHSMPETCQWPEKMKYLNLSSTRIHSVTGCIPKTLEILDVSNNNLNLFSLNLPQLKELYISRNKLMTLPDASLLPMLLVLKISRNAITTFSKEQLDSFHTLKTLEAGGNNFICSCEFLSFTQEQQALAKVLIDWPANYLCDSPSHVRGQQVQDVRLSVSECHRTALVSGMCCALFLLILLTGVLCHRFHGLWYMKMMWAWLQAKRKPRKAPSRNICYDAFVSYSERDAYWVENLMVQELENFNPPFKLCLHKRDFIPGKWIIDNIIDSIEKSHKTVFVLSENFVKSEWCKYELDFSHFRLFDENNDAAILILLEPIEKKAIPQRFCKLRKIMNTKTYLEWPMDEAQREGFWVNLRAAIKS

One may read the EC50 as the midpoint of the concentration-response curve. As to `CCCCCCCCCCCCCCCC(=O)OC[C@H](CSC[C@H](NC(=O)COCC(=O)NCCCOCCOCCOCCCNC(C)=O)C(=O)N[C@@H](CO)C(=O)N[C@@H](CCCNC(=N)N)C(=O)N[C@@H](Cc1ccccc1)C(=O)N[C@@H](CC(=O)O)C(=O)N[C@@H](CCC(=O)O)C(=O)N[C@@H](CC(=O)O)C(=O)N[C@@H](CC(=O)O)C(=O)N[C@@H](CC(C)C)C(=O)N[C@@H](CCC(=O)O)C(N)=O)OC(=O)CCCCCCCCCCCCCCC` (X1-C(Propyl(2R-PamO,3-PamO))SRFDEDDLE-NH2), the EC50 at Toll-like receptor 2 [1] amounted to 25 nM.
The Ki is a dissociation constant, usually derived from enzyme kinetics or from competition with a known ligand. A high value points to lower affinity. With `CCCCCCCCCCCCCCCC(=O)OCC(CSCC(NC(=O)COCC(=O)NCCCOCCOCCOCCCNC(=O)CCSC1CC(=O)N(CCNC(=O)CCCCC[N+]2=C(/C=C/C=C/C=C3/Cc4cc(S(=O)(=O)O)ccc4N3CC)Cc3cc(S(=O)(=O)[O-])ccc32)C1=O)C(=O)NCC(=O)NC(CO)C(=O)NCCCOCCOCCOCCCNC(=O)COCC(N)=O)OC(=O)CCCCCCCCCCCCCCC` (centres undefined), on Toll-like receptor 2 [1], the EC50 stood at 34 nM. The figures for the Ki at Toll-like receptor 2 [2] and on Toll-like receptor 2 [3] were 67 nM and 11 nM, respectively.
